Published values of several laboratories.
Lines come from different studies, so protocols differ.
Target: Carbonic anhydrase 2 (CA2, Homo sapiens, UniProt P00918)
Effect on: enzyme activity
Mode: inhibitor
Technique: absorbance

SMILES | setting | IC50 [nM]
OC1CCN(c2ccc(/C=N/NC(=S)NCCc3ccccc3)cc2)CC1 |  | 641
OCCOCCN1CCN(C(c2ccccc2)c2ccc(Cl)cc2)CC1 (centres unmarked) | pH 7.4 | 18200
NS(=O)(=O)c1cccc(Nc2nc(-c3cc4cc(Br)ccc4oc3=O)cs2)c1 |  | 680
NS(=O)(=O)c1ccc(-c2ccc(Nc3ccc(F)c(Cl)c3)cc2)cc1 |  | 380
CS(=O)(=O)Nc1ccc(Nc2nc(-c3cc4cc(Br)ccc4oc3=O)cs2)cc1Oc1ccccc1 |  | 380
CC1=C(/C=C/C(C)=C/C=C/C(C)=C\C(=O)O)C(C)(C)CCC1 | pH 7.4 | 10900
OC1CCN(c2ccc(/C=N/NC(=S)NC3CCCCC3)cc2)CC1 |  | 465
NS(=O)(=O)c1ccc(-c2ccc(Nc3ccc(Cl)cc3)cc2)cc1 |  | 2110
CN1CCN(c2nc(-c3cc4cc(Br)ccc4oc3=O)cs2)CC1 |  | 4120
Cc1cccc(C)c1NC(=S)N/N=C/c1ccc(N2CCC(O)CC2)cc1 |  | 424
C[C@H]1c2cccc(O)c2C(=O)C2=C(O)[C@]3(O)C(=O)C(C(N)=O)=C(O)[C@@H](N(C)C)[C@@H]3[C@@H](O)[C@@H]21 | pH 7.4 | 14200
